Experimental findings from ChEMBL document CHEMBL3259660, “Haloemodin as novel antibacterial agent inhibiting DNA gyrase and bacterial topoisomerase I” (J Med Chem, 2014) are described below.

Each structure is given as a SMILES string. Converted amounts (≈) assume the structure as drawn. The source made the active and inactive calls. The rule behind the calls is not given here.

One data set has as its system Staphylococcus aureus. Nature of the data set: Antibacterial activity against methicillin-sensitive Staphylococcus aureus assessed as growth inhibition by agar dilution assay. The data set is classed as functional. Put shortly: (§1)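 Agar dilution MIC per CLSI (aerobic and anaerobic methods); compounds dissolved in DMSO, reference antibiotics in sterile water. MIC taken as lowest concentration with no visible growth; determined at least twice on separate days, higher value reported. Clinical isolate ranges summarized as MIC50/MIC90.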
A general note: Agar dilution tests growth on a series of plates holding different concentrations.

Data set [1] has as its system Staphylococcus epidermidis. Nature of the data set: Antibacterial activity against methicillin-sensitive Staphylococcus epidermidis assessed as growth inhibition by agar dilution assay. The data set is classed as functional. Put shortly:
as §1

In data set [2] the test system is Staphylococcus epidermidis. In words: Antibacterial activity against methicillin-resistant Staphylococcus epidermidis assessed as growth inhibition by agar dilution assay. The data set is classed as functional. Put shortly: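 CLSI agar dilution MIC against aerobic and anaerobic strains. Test compounds were dissolved in DMSO and reference antibiotics in sterile water. MIC was taken as the lowest concentration showing no bacterial growth. Each MIC was determined at least twice on separate days, and the higher value was reported. E. coli PQ 37 was cultured in LA medium.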

Data set [3] concerns Enterococcus faecalis. Nature of the data set: microbe, parasite or virus in culture. The data set is classed as functional. The conditions noted are these: ATCC 29212.
Data set [4] concerns Enterococcus faecalis. In words: Antibacterial activity against vancomycin-sensitive Enterococcus faecalis assessed as growth inhibition by agar dilution assay. The data set is classed as functional.
The next data set deals with Bacillus cereus. Nature of the data set: Antibacterial activity against Bacillus cereus ATCC 10231 assessed as growth inhibition by agar dilution assay. The data set is classed as functional.
Data set [5] has as its system Escherichia coli. Nature of the data set: Antibacterial activity against Escherichia coli ATCC 25922 assessed as growth inhibition by agar dilution assay. The data set is classed as functional. Put shortly:
as §1

A further data set relates to Bacteroides fragilis. In words: Antibacterial activity against Bacteroides fragilis assessed as growth inhibition by agar dilution assay. The data set is classed as functional. The procedure, abridged:
as §1

For data set [6], the system named is Escherichia coli. Nature of the data set: Antibacterial activity against Escherichia coli assessed as growth inhibition by agar dilution assay. The data set is classed as functional, organism-based. The procedure, abridged: as §1
The test system of data set [7] is Escherichia coli. In words: Antibacterial activity against Escherichia coli assessed as growth inhibition at <0.256 mg/ml by agar dilution assay. The data set is classed as functional, organism-based.
In data set [8] the test system is Escherichia coli. In words: Antibacterial activity against Escherichia coli assessed as growth inhibition by agar dilution assay in presence of 0.002 mg/ml OM permeabilizer PBMN. The data set is classed as functional.
The test system of another data set is Mus musculus. In words: In vivo acute toxicity in Kunming mouse assessed as mortality at 100 mg/kg, iv administered as single dose measured within 7 days. The data set is classed as organism-based. The arrangement: dose 100 mg/kg, route intravenous. Conditions: 168 h. The procedure, abridged: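 Male and female adult Kunming mice (18−22 g) received a single intravenous injection at various doses (n = 10 per group, 200 μL per mouse). Compound was given in polyethylene glycol−water (1:1, v/v), and controls received vehicle alone. Mortality was recorded for 7 days. LD50 was estimated by probit analysis.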

Data set [9] can be described thus: Binding affinity to supercoiled pHOT-1 DNA assessed as unwinding of DNA helix by measuring distribution of topoisomers at 10 to 150 uM treated 15 mins prior to Escherichia coli topoisomerase 1 addition for 30 mins by agarose gel electrophoresis.
A short description of data set [10]: Binding affinity to supercoiled pHOT-1 DNA assessed as unwinding of DNA helix by measuring shift of negative to positive supercoiled pHOT-1 at 10 to 150 uM treated 15 mins prior to Escherichia coli topoisomerase 1 addition for 30 mins by agarose gel electrophoresis.
Data set [11] is described as follows: Binding affinity to supercoiled pHOT-1 DNA assessed as unwinding of DNA helix by measuring distribution of topoisomers at 10 to 150 uM treated 15 mins prior to human topoisomerase 1 addition for 30 mins by agarose gel electrophoresis.
Data set [12] in a line: Binding affinity to supercoiled pHOT-1 DNA assessed as unwinding of DNA helix by measuring shift of negative to positive supercoiled pHOT-1 at 10 to 150 uM treated 15 mins prior to human topoisomerase 1 addition for 30 mins by agarose gel electrophoresis.
The next data set concerns the target T1, DNA topoisomerase 1 (Homo sapiens, UniProt P11387).
T1 sequence (P11387 whole entry): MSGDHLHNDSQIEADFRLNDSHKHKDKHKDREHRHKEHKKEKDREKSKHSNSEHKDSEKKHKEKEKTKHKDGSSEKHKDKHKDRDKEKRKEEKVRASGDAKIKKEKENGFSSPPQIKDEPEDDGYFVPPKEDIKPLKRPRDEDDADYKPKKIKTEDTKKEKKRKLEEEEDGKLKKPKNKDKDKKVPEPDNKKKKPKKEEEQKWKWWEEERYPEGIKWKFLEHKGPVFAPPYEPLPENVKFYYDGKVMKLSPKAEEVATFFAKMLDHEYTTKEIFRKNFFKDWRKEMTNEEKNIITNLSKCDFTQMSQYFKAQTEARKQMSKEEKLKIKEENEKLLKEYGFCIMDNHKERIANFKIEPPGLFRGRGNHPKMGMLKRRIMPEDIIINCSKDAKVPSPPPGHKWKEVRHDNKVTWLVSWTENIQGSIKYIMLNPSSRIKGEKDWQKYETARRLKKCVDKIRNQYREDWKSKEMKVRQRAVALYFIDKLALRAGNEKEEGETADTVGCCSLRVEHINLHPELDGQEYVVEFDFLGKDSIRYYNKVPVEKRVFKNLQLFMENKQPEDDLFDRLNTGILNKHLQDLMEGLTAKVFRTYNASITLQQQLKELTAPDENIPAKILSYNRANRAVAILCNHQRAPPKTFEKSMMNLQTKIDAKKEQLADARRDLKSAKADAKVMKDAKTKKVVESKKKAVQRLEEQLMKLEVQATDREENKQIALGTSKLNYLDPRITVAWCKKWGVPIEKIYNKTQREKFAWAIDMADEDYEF
In words: Inhibition of human topoisomerase 1-mediated pHOT-1 DNA relaxation at 10 to 150 uM treated with pHOT-1 substrate for 15 mins prior to enzyme addition for 30 mins by agarose gel electrophoresis. Conditions: 0.5 h.

Data set [13] deals with Escherichia coli. Nature of the data set: Inhibition of Escherichia coli DNA gyrase-mediated double-stranded catenated kinetoplast DNA decatenation at 90 uM after 30 mins by agarose gel electrophoresis in presence of ATP. The procedure, abridged: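 kDNA decatenation: 200 ng catenated kDNA with 1 U S. aureus gyrase, E. coli gyrase or human Topo IIα in assay buffer with ATP, 37 °C for 30 min. Stopped with universal stop solution, resolved on 1% agarose, ethidium bromide stained, UV imaging.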

Data set [14] has as its target DNA gyrase (Staphylococcus aureus) (UniProt P0A0K8+P20831). In words: Inhibition of Staphylococcus aureus DNA gyrase-mediated pHOT-1 supercoiling at 30 uM after 30 mins by agarose gel electrophoresis in presence of ATP. The data set is classed as protein-complex assay. Put shortly: (§2)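 Supercoiling: 100 ng relaxed pHOT-1 with 1 U S. aureus or E. coli gyrase and graded compound concentrations, ATP present, 37 °C for 30 min. Stopped with 10% SDS, 1% agarose electrophoresis, ethidium bromide staining, UV imaging; ciprofloxacin positive control.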

Data set [15] concerns Escherichia coli. In words: Inhibition of Escherichia coli DNA gyrase-mediated pHOT-1 supercoiling at 30 uM after 30 mins by agarose gel electrophoresis in presence of ATP. The procedure, abridged: as §2

Chain of DNA gyrase (Staphylococcus aureus) (P0A0K8 2-644 limits assumed): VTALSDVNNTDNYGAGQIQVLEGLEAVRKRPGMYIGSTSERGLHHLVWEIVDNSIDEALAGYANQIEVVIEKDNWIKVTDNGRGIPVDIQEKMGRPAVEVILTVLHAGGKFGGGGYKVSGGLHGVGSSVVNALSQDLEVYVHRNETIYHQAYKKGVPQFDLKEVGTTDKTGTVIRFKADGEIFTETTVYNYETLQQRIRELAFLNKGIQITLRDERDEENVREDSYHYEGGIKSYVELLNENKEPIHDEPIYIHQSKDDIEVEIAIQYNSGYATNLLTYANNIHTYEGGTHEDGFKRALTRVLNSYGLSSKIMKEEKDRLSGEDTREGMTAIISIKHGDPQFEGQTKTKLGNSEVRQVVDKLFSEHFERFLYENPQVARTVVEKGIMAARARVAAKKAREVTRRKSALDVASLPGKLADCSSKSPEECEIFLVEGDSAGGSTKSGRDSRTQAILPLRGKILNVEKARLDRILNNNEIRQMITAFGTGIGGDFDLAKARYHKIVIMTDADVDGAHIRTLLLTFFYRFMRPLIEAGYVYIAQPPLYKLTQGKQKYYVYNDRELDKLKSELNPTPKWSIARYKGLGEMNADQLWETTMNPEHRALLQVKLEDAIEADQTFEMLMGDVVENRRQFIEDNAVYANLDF
Chain of DNA gyrase (Staphylococcus aureus) (P20831 whole entry partner): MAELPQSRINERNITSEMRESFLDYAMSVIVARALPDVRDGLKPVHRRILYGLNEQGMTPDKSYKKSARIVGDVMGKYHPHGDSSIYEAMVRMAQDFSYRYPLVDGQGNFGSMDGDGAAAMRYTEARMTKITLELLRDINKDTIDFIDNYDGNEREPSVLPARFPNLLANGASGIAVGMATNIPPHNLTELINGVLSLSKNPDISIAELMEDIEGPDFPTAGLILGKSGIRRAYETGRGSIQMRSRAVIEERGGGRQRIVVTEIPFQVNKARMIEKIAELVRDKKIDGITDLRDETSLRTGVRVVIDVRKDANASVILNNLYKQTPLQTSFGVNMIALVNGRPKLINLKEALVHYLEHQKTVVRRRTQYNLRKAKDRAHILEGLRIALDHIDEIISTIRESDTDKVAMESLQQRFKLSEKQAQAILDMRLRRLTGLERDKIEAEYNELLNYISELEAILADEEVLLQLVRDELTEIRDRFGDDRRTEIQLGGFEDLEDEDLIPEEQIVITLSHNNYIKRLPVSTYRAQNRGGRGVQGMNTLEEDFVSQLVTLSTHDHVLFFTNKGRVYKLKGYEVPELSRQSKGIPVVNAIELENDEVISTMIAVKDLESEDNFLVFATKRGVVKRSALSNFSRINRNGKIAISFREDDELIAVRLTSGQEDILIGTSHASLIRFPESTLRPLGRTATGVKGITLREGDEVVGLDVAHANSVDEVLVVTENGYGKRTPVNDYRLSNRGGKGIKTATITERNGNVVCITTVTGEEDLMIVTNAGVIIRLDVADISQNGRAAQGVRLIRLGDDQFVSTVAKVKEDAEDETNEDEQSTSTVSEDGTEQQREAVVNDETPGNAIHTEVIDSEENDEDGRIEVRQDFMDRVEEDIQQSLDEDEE

With `Cc1cc(O)c2c(c1)C(=O)c1c(I)c(O)c(I)c(O)c1C2=O`, the MIC in the data set with Staphylococcus aureus came out at 8 µg/mL (≈ 15.3 µM); in [1], 1 µg/mL (≈ 1.92 µM); in data set [2] it was 4 µg/mL (≈ 7.66 µM); against Enterococcus faecalis [3], 16 µg/mL (≈ 30.6 µM); in the data set with Enterococcus faecalis [4], 8 µg/mL (≈ 15.3 µM); with Bacillus cereus, 4 µg/mL (≈ 7.66 µM). The MIC in the data set with Escherichia coli [5] is over 256 µg/mL; in the data set with Bacteroides fragilis it was 64 µg/mL (≈ 123 µM); in the data set with Escherichia coli [8], 8 µg/mL. Also, the “growth inhibition (GI)” value in the data set with Escherichia coli [6] and with Escherichia coli [7] was “inactive” throughout. Also, in the data set with Mus musculus, the Activity entry was “Non-toxic”. The result in data set [9], in data set [10], in [11] and in [12] was inactive. On DNA topoisomerase 1, the “inhibition (INH)” value is recorded as “Not Active”. In addition, the inhibition entry (with Escherichia coli [13]; in data set [14]; with Escherichia coli [15]) was “Active” throughout.
